In general, MIC80 refers to an inhibitory concentration at the 80% level, which refers to growth in some studies and to a panel of isolates in others. One may read the EC50 as the midpoint of the concentration-response curve.

Converted amounts (≈) assume the structure as drawn. The source made the active and inactive calls. No cut-off for these calls is given here.

We go through seven compounds from ChEMBL document CHEMBL3297675, “Mahorones, highly brominated cyclopentenones from the red alga Asparagopsis taxiformis” (J Nat Prod, 2014).

The test system of data set [1] is Staphylococcus aureus. Description: Antibacterial activity against methicillin-resistant Staphylococcus aureus by resazurin-based assay. The class given is functional. In outline:
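MRSA was grown in Luria Broth liquid culture with diluted inoculum, compound added from a DMSO stock. Plates were incubated overnight at 37 °C and scored for visible growth by turbidity or fluorescence, with resazurin as the viability read-out. Tests were run in triplicate within one experiment.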

The subject of data set [2] is Escherichia coli. Description: Antibacterial activity against Escherichia coli 5746 by resazurin-based assay. The class given is functional. The method in brief:
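Liquid broth assay in Luria Broth, inoculum plus compound from 0.312 mM DMSO stock. Tested at 5 μM final in triplicate within one experiment. Overnight incubation at 37 °C. Growth read by turbidity or fluorescence, with viability scored using resazurin at 0.002% final.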
In general terms: The colour change of resazurin is a common sign of viable cells or microbes.

In data set [3] the test system is Escherichia coli. Description: Antibacterial activity against Escherichia coli 2884 by resazurin-based assay. The class given is functional.
A further data set has as its system HT-29. Description: Cytotoxicity against human HT-29 cells after 24 hrs by MTT assay. In kind it is functional, cell-based. In outline: (§1)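 MTT assay with cells seeded at 3 × 10^4 cells/well. Compound taken from 1 mM DMSO stock, diluted 1/200 into medium and left on cells 24 h at 37 °C, 5% CO2. MTT then added at 0.5 mg·mL−1 in phenol red-free MEM for 3 h. Formazan dissolved in DMSO and absorbance read at 570 nm.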
On the technique in general: Tetrazolium assays rely on reduction of a dye to a coloured formazan, in cell work by metabolically active cells.

The test system of the next data set is Pseudomonas aeruginosa. Description: Antibacterial activity against Pseudomonas aeruginosa by resazurin-based assay. The class given is functional.
Another data set deals with Aliivibrio fischeri. Description: Toxicity in Vibrio fischeri NRRL B-11177 assessed as reduction in bioluminescence after 15 mins by microtox assay. The class given is organism-based. The conditions noted are these: NRRL B-11177, 0.25 h. In outline: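 Microtox assay with V. fischeri. Samples made up to 500 μg·mL−1 initial in artificial seawater containing 2% acetone, then tested at 45, 22.5, 11.25 and 5.625% of initial, in triplicate. Light loss read after 15 min exposure, γ = (I0/It) − 1. EC50 taken from log γ versus log concentration regression at γ = 1.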

The next data set concerns Acinetobacter baumannii. Description: Antibacterial activity against Acinetobacter baumannii by resazurin-based assay. In kind it is functional.
The test system of data set [4] is Aspergillus fumigatus. Nature of the data set: Antifungal activity against Aspergillus fumigatus by resazurin-based assay. The class given is functional. In outline:
(§2)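 Liquid assay in modified RPMI medium: RPMI-1640, Yeast Nitrogen Base, 1.8% glucose, 40 mM HEPES pH 7.1. Compound added from 0.5 mM solution before inoculum. Tested at 5 μM final in triplicate. Amphotericin B curve (0.5−4 μg·mL−1) run as control. Incubated overnight at 37 °C, then viability scored with resazurin at 0.002% final.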

A further data set deals with HepG2. Nature of the data set: Cytotoxicity against human HepG2 cells after 24 hrs by MTT assay. The class given is functional, cell-based. In outline:
as §1

In data set [5] the test system is Aspergillus fumigatus. Nature of the data set: Antifungal activity against Aspergillus fumigatus by resazurin-based assay in presence of caspofungin enhancer. The class given is functional. In outline:
as §2

A further data set deals with A549. Nature of the data set: Cytotoxicity against human A549 cells after 24 hrs by MTT assay. In kind it is functional, cell-based. In outline: as §1
Data set [6] relates to Staphylococcus aureus. Nature of the data set: Antibacterial activity against methicillin-sensitive Staphylococcus aureus by resazurin-based assay. In kind it is functional.
The test system of a further data set is MCF7. Description: Cytotoxicity against human MCF7 cells after 24 hrs by MTT assay. In kind it is functional, cell-based. The method in brief:
as §1

Data set [7] in a line: Cytotoxicity against human Fa2N-4 cells assessed as growth inhibition at 5 uM after 24 hrs by MTT assay relative to control. In kind it is cell-based. The conditions noted are these: read-out: GI. In outline:
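Fa2N4 healthy liver cells seeded at 3 × 10^4 cells/well. Exposed to compound at 5 μM (1 mM DMSO stock diluted 1/200) for 24 h at 37 °C, 5% CO2. Then 0.5 mg·mL−1 MTT for 3 h, formazan dissolved in DMSO, absorbance at 570 nm. Growth inhibition expressed as percent.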

A short description of data set [8]: Cytotoxicity against human Fa2N-4 cells after 24 hrs by MTT assay. The class given is cell-based. The conditions noted are these: fa2n-4, 24 h. In outline:
as §1

`C[C@@H](O)[C@H]1C(=O)N2C(C(=O)O)=C(SCCNC=N)C[C@H]12` [IMIPENEM ANHYDROUS] registered an MIC80 with Staphylococcus aureus [1] of 8 mg/L (≈ 26.7 µM).

`CO[C@@H]1[C@@H](OC(N)=O)[C@@H](O)[C@H](Oc2ccc3c(O)c(NC(=O)c4ccc(O)c(CC=C(C)C)c4)c(=O)oc3c2C)OC1(C)C` [NOVOBIOCIN]: the MIC80 came out at 0.1 mg/L (≈ 0.163 µM) against Escherichia coli [2] and 0.3 mg/L (≈ 0.49 µM) in the data set on Escherichia coli [3].

On to `O=C1C[C@](O)(C(Br)Br)C(Br)=C1Br`, for which the result with HT-29, in the data set with HepG2, in the data set on A549 and in the data set on MCF7 was inactive. Moreover, the MIC80 is over 10 mg/L with Pseudomonas aeruginosa; 8 mg/L (≈ 18.7 µM) in the data set on Acinetobacter baumannii; 16 mg/L (≈ 37.4 µM) against Escherichia coli [2]; over 32 mg/L with Escherichia coli [3]; 16 mg/L (≈ 37.4 µM) in the data set on Staphylococcus aureus [1]; over 32 mg/L with Aspergillus fumigatus [4]. In addition, the MIC80 in the data set with Aspergillus fumigatus [5] and with Staphylococcus aureus [6] was over 32 mg/L throughout. The EC50 in the data set with Aliivibrio fischeri amounted to 0.07 mg/L (≈ 0.164 µM). Further, the inhibition at 24 h, 5 µM in [7] stood at 53%.

With `O=C1C(Br)=C(Br)[C@@](O)(C(Br)Br)[C@@H]1Br`, the outcome in the data set with HT-29, in the data set with HepG2, with A549 and in the data set on MCF7 was inactive. The MIC80 is over 10 mg/L in the data set on Pseudomonas aeruginosa; 16 mg/L (≈ 31.6 µM) in the data set with Acinetobacter baumannii; 32 mg/L (≈ 63.2 µM) in the data set on Escherichia coli [2]; over 32 mg/L against Escherichia coli [3]; 16 mg/L (≈ 31.6 µM) in the data set with Staphylococcus aureus [1]; over 32 mg/L against Aspergillus fumigatus [4]. Moreover, the MIC80 in the data set with Aspergillus fumigatus [5] and in the data set with Staphylococcus aureus [6] was over 32 mg/L throughout. The EC50 with Aliivibrio fischeri was 0.08 mg/L (≈ 0.158 µM). The Activity result in data set [8] was “Non-toxic”.

Compound `CC1(C)S[C@@H]2[C@H](NC(=O)Cc3ccccc3)C(=O)N2[C@H]1C(=O)O` [PENICILLIN G] showed an MIC80 in the data set with Staphylococcus aureus [6] of 0.01 mg/L (≈ 0.0299 µM).

In the data set with Pseudomonas aeruginosa, `O=C(O)c1cn(C2CC2)c2cc(N3CCNCC3)c(F)cc2c1=O` [CIPROFLOXACIN] had an MIC80 of 1.5 mg/L (≈ 4.53 µM).

`CO[C@H]1/C=C/O[C@@]2(C)Oc3c(C)c(O)c4c(O)c(c(/C=N/N5CCN(C)CC5)c(O)c4c3C2=O)NC(=O)/C(C)=C\C=C\[C@H](C)[C@H](O)[C@@H](C)[C@@H](O)[C@@H](C)[C@H](OC(C)=O)[C@@H]1C` [RIFAMPIN]: in the data set on Acinetobacter baumannii, the MIC80 was 1 mg/L (≈ 1.22 µM).
